ASAP1 inh = ASAP1 ArfGAP inhibition; ASAP1-stimulated ARF1 GTP hydrolysis, GDP FP detection; inhibition, % at 16.5 µM; 360,000 compounds, 0.19% hits; in the data active = inhibition above about 25%;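 also: 0% = vehicle with enzyme and substrate and 100% = no enzyme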
Target sequence (Q9ULH1 325-724 limits assumed): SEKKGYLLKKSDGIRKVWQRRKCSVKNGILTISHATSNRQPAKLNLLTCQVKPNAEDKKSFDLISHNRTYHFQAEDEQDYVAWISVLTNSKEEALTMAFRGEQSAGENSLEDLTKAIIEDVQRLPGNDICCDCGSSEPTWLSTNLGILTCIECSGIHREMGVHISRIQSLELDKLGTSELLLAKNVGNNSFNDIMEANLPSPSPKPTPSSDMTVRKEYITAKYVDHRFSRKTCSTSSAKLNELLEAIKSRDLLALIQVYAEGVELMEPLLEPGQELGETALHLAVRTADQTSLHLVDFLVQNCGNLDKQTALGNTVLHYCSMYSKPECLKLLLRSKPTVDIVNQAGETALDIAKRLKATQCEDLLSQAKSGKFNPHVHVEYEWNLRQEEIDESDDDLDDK
ARFGAP1 inhibitor = inhibits rat ARF GTPase activating protein 1. Q62848. Arfgap1-stimulated ARF1 GTP hydrolysis, GDP FP detection. inhibition, % at 16.5 µM. 360,000 compounds, 0.26% hits;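 active = inhibition above a per-plate limit, mean inhibition of low control wells plus 3 SD, cut at about 25% in these data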;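 also: 0% = DMSO wells with enzyme and 100% = wells lacking Arfgap1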
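Assay system: Rat Arfgap1 GAP domain (His6, aa 1-136), purified enzyme | Buffer or medium: HEPES 25 mM pH 7.5, NaCl 150 mM, MgCl2, DTT | Schedule: GTP hydrolysis reaction 2 h at 25 °C | Signal: FP of antibody-bound GDP Alexa 633 tracer, ex 620/em 688 nm | Measure: Percent inhibition of Arfgap1-stimulated GTP hydrolysis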
Rin1-Abl PPI inh = inhibitors of human Rin1-Abl protein interaction. P00519+Q13671. TR-FRET Rin1/Abl binding, biochemical. inhibition, % at 7.35 µM. 360,000 compounds, 0.4% hits. AID 588664; in the data active = inhibition above about 5%, passing the limit was not always enough
GalR3 antag = antagonists of human GalR3. 360,000 compounds, 0.44% hits. O60755. HEK293 GalR3-CNG cAMP membrane potential fluorescence; galR3 body fused to GalR1 C-terminus. inhibition, % at 3 µM. AID 651719;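 active = inhibition above the screen-wide average plus 3 SD, cut at about 13% in these data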;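 also: forskolin and galanin both at EC90 stimulate the cells; cAMP rise reported by CNG channel membrane potential dye signal; 0% = forskolin plus galanin with DMSO and 100% = forskolin alone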
Target sequence (O60755 1-299 limits assumed): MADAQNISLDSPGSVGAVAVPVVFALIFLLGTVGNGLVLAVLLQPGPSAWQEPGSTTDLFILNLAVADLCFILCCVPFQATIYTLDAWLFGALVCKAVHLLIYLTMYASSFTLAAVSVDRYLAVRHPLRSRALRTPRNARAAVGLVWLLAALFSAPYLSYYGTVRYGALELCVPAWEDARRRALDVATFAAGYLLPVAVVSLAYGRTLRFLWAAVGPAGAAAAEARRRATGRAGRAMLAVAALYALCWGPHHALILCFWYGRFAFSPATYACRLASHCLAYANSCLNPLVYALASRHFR
ASAP1 inh confirm = ASAP1 inhibition confirmed | shares compounds with ASAP1 inh | ASAP1-stimulated Arf1 GTPase, GDP fluorescence polarization | inhibition, % at 16.5 µM | 620 compounds, 37% hits | AID 624431;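 active = mean inhibition over triplicates exceeds the hit threshold derived for the earlier primary screening run, cut at about 25% in these data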
Numbers without * were called inactive. Only some compounds are listed: those with a hit (about 1.2% of all), similar ones and a draw of the others.

Screening COC(=O)C1=C(C)N(Cc2cccc(C(F)(F)F)c2)C(=NCC2CC2)NC1c1cccc(C(F)(F)F)c1 (stereo not given) returned ASAP1 inh -2.0, ARFGAP1 inhibitor 2.1 and GalR3 antag -2.2.
O=C(Cc1ccccc1)NCCn1ccc2ccccc21 was read as ASAP1 inh -6.3, ARFGAP1 inhibitor -0.5 and Rin1-Abl PPI inh -1.9.
For COc1ccc(Br)cc1C(=O)Nc1cccc(-c2nnc(-c3ccco3)o2)c1 the results were ASAP1 inh 72.5*, ARFGAP1 inhibitor 3.5, Rin1-Abl PPI inh 1.8, GalR3 antag -1.4 and ASAP1 inh confirm 37.3*.
CC(=O)NCCn1ccc2ccccc21 was read as ASAP1 inh 26.9*, ARFGAP1 inhibitor 9.2, Rin1-Abl PPI inh 2.5, GalR3 antag 0.1 and ASAP1 inh confirm 6.1.
NC1=NN(c2c(Cl)cc(Cl)cc2Cl)C(=O)C1 was read as ASAP1 inh 25.8*, ARFGAP1 inhibitor -4.9, Rin1-Abl PPI inh 1.1, GalR3 antag 2.8 and ASAP1 inh confirm 6.4.
For CC1OC(Nc2cccc3ccccc23)C(O)C(O)C1O (stereo not given) the results were ASAP1 inh 26.2*, ARFGAP1 inhibitor 9.1, Rin1-Abl PPI inh 8.1, GalR3 antag 3.8 and ASAP1 inh confirm 4.0.
`Cc1ccc(C(=O)N2CCCC2)cc1Br` gave ASAP1 inh 25.7*, ARFGAP1 inhibitor 5.9, Rin1-Abl PPI inh -2.0, GalR3 antag -1.2 and ASAP1 inh confirm -0.2.
Screening S=C(Nc1ccc2nsnc2c1)N1CCCCC1 returned ASAP1 inh 25.5*, ARFGAP1 inhibitor 21.7, Rin1-Abl PPI inh -0.6, GalR3 antag -2.9 and ASAP1 inh confirm -0.5.
`COc1cnc(-c2ccccc2)nc1OC` gave ASAP1 inh 4.9, ARFGAP1 inhibitor -6.5, Rin1-Abl PPI inh 1.4 and GalR3 antag -4.8.
Screening COc1cccc(/C=C/c2nc(C#N)c(NCC(C)C)o2)c1 returned ASAP1 inh 29.0*, ARFGAP1 inhibitor 0.9, Rin1-Abl PPI inh -1.6, GalR3 antag -5.1 and ASAP1 inh confirm 15.3.
CCOc1cc(C(c2c(C)[nH][nH]c2=O)c2c(C)[nH][nH]c2=O)ccc1OCc1ccc([N+](=O)[O-])cc1 was read as ASAP1 inh 15.0, ARFGAP1 inhibitor 10.9, Rin1-Abl PPI inh -2.2 and GalR3 antag -4.5.
Screening O=C1C=C(Nc2cccnc2)c2ccccc2C1=O returned ASAP1 inh 25.9*, ARFGAP1 inhibitor -6.6, Rin1-Abl PPI inh -4.7, GalR3 antag -4.7 and ASAP1 inh confirm 12.4.
Screening Cc1ccc(NC(=O)C(OC(=O)c2ccc(O)cc2)c2ccccc2)cc1Cl (stereo not given) returned ASAP1 inh 27.6*, ARFGAP1 inhibitor 9.7, Rin1-Abl PPI inh -1.7, GalR3 antag -2.9 and ASAP1 inh confirm -0.7.
`CN(C(=O)c1ccc(NC(=O)Cc2ccc(NC(=O)C3CCN(C(=O)C4CCCCC4)CC3)cc2)cc1)C1CCCC1` gave ASAP1 inh 3.4, ARFGAP1 inhibitor 6.5, Rin1-Abl PPI inh 4.0 and GalR3 antag -5.8.
Screening N#Cc1cccnc1N1CCN(C(=O)c2cccc3c2C(=O)c2ccc(-c4ccc(Cl)c(C(F)(F)F)c4)cc2S3(=O)=O)CC1 returned Rin1-Abl PPI inh 0.7.
Screening COc1ccc(/C=C(\C#N)C(=O)Nc2cccc3ncccc23)cc1OC returned ASAP1 inh -0.2, ARFGAP1 inhibitor 0.8, Rin1-Abl PPI inh -3.6 and GalR3 antag -0.2.
Screening COc1ccc(S(=O)(=O)/N=C2\C=C(Nc3ccc(O)cc3)C(=O)c3ccccc32)cc1 returned ASAP1 inh 38.2*, ARFGAP1 inhibitor 19.5, Rin1-Abl PPI inh -3.6, GalR3 antag -8.8 and ASAP1 inh confirm 25.4*.
Screening CC1OC2CC(=O)OC2C2=C1C(=O)c1c(O)cccc1C2=O (stereo not given) returned ASAP1 inh 36.8*, ARFGAP1 inhibitor 0.4, Rin1-Abl PPI inh 2.9, GalR3 antag -10.2 and ASAP1 inh confirm 13.5.
For O=S1(=O)c2ccc(Br)cc2OC[C@H](c2ccccc2)N1Cc1ccccc1 the results were ASAP1 inh -5.1, ARFGAP1 inhibitor -2.1 and GalR3 antag -5.0.
For CCCCNC(=O)C1(C)CCCCN1Cc1ccc2ccccc2c1 (stereo not given) the results were ASAP1 inh 8.7, ARFGAP1 inhibitor -19.7, Rin1-Abl PPI inh -3.1 and GalR3 antag -4.6.
O=C(CN1CCN(Cc2ccccc2)CC1)Nc1cccc(S(=O)(=O)N2CCCCCC2)c1 was read as ASAP1 inh -3.8, ARFGAP1 inhibitor 0.9, Rin1-Abl PPI inh 1.4 and GalR3 antag 4.9.
For CCc1nnc(NC(=O)C2CCC(CNc3c(N4CCCCC4)c(=O)c3=O)CC2)s1 (stereo not given) the results were ASAP1 inh 28.0*, ARFGAP1 inhibitor 4.8, Rin1-Abl PPI inh -2.3, GalR3 antag -5.1 and ASAP1 inh confirm 0.5.
`COC(=O)c1ccc(C(=O)OCc2nc3cc4ccccc4cc3[nH]2)cc1` gave ASAP1 inh 26.3*, ARFGAP1 inhibitor 4.7, Rin1-Abl PPI inh 0.6, GalR3 antag -2.0 and ASAP1 inh confirm 4.7.
Screening COc1ccc2oc(C(=O)OCC(=O)N3CCC(C)CC3)c(C)c2c1 returned ASAP1 inh 27.2*, ARFGAP1 inhibitor 14.6, Rin1-Abl PPI inh -0.7, GalR3 antag -0.2 and ASAP1 inh confirm 15.4.
Screening COc1ccc(Nc2ncnc3sc(-c4ccccc4)cc23)cc1OC returned ASAP1 inh 26.3*, ARFGAP1 inhibitor 3.2, Rin1-Abl PPI inh -6.6, GalR3 antag 3.2 and ASAP1 inh confirm 28.1*.
Screening CC(=O)c1ccc(C(=O)NC2CCCN(Cc3ccccc3F)C2)s1 (stereo not given) returned ASAP1 inh -4.9, ARFGAP1 inhibitor 1.2, Rin1-Abl PPI inh -3.6 and GalR3 antag -3.2.
For O=C1CCCC2=C1[C@@]1(O[C@H]3C=CC=CN23)C(=O)N(c2ccccc2)c2ccccc21 the results were ASAP1 inh -7.7, ARFGAP1 inhibitor 5.6 and GalR3 antag -4.4.
O=C(COC(=O)c1ccc2c(c1)C(=O)N(c1cccc3ncccc13)C2=O)c1ccc(Cl)cc1 was read as ASAP1 inh 145.2*, ARFGAP1 inhibitor 4.2, Rin1-Abl PPI inh 0.7, GalR3 antag -2.8 and ASAP1 inh confirm 177.2*.
COC(=O)c1cc(NC(=O)c2ccc(Cn3cc(Cl)cn3)o2)cc(C(=O)OC)c1 was read as ASAP1 inh 40.3*, ARFGAP1 inhibitor 0.3, Rin1-Abl PPI inh -3.0, GalR3 antag -4.5 and ASAP1 inh confirm 28.1*.
`Cc1nnc(-c2cccc(Br)c2)c2cn(-c3cccc(Br)c3)nc12` gave ASAP1 inh 27.5*, ARFGAP1 inhibitor 13.6, Rin1-Abl PPI inh -4.0, GalR3 antag -4.2 and ASAP1 inh confirm 20.4.
`CC(C)N(c1cc(=O)nc2ccccn12)C(C)C` gave ASAP1 inh -10.1, ARFGAP1 inhibitor -13.2 and GalR3 antag 2.0.
CCOC(=O)CN1C(=O)[C@]2(OCCC=C[C@H]2C)c2ccccc21 was read as ASAP1 inh -0.6, ARFGAP1 inhibitor -3.9 and GalR3 antag -8.3.
